Source: article PMC10060059 (Thrombosis and Haemostasis, 2023)
Read-outs that look alike come from different tables or passages of the source. Marks after values point to notes of the source that are not given here.

Key:
[1] = Rivaroxaban/apixaban plasma concentrations; assay type: in vivo, human; conditions: for Effect of creatinine clearance on Cmax, multivariate analysis / Effect of creatinine clearance on Cmax, univariate analysis / Effect of creatinine clearance on Cmin, multivariate analysis / Effect of creatinine clearance on Cmin, univariate analysis: per decrease of 10 mL/min
thrombin generation = assay: Thrombin generation on ST-Genesia; assay type: biochemical, human
[2] = Six-month clinical follow-up; assay type: in vivo, human; conditions: 6-month follow-up
In short: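 Bleedings (site, severity), thromboembolic events (site) and deaths were recorded. Two geriatricians blinded to PK/PD data classed bleeds as major or nonmajor clinically relevant, and minor bleeds were not systematically recorded. Rates were given per DOAC group.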

[3] = cited from earlier work
[4] = 2.5 mg b.i.d. vs. 5 mg b.i.d., listed as apixaban
[5] = CYP3A4/5 modulator in addition to amiodarone
[6] = full dose: rivaroxaban 20 mg o.d., apixaban 5.0 mg b.i.d.
[7] = reduced dose: rivaroxaban 15 mg o.d., apixaban 2.5 mg b.i.d.
[8] = rivaroxaban 15 mg o.d., apixaban 2.5 mg b.i.d.
[9] = STG-ThromboScreen without thrombomodulin
[10] = for halved concentrations, STG-ThromboScreen without thrombomodulin
[11] = per decrease of 10 mL/min, STG-ThromboScreen without thrombomodulin
[12] = P-gp modulator in addition to amiodarone

## COc1ccc(-n2nc(C(N)=O)c3c2C(=O)N(c2ccc(N4CCCCC4=O)cc2)CC3)cc1 [Apixaban, apixaban]
[1]; 2.5 mg b.i.d. vs. 5 mg b.i.d.
  Effect of dose regimen on Cmax, multivariate analysis: +64.8% ^e [16.6; 132.9]
  Effect of dose regimen on Cmax, univariate analysis: +44.9% ^e [7.14; 96.1]
  Effect of dose regimen on Cmin, multivariate analysis: +54.8% ^e [6.65; 124.6]
  Effect of dose regimen on Cmin, univariate analysis: +45.6% ^e [4.7; 102.6]
[1]; [4]
  Effect of dose regimen on Cmax, multivariate analysis: +64.8%
  Effect of dose regimen on Cmax, univariate analysis: 44.9%
  Effect of dose regimen on Cmin, multivariate analysis: +54.8%
  Effect of dose regimen on Cmin, univariate analysis: 45.6%
[1]; [5]
  Effect of CYP3A4/5 modulator on Cmin, univariate analysis: +20.8% [−9.8; 61.7]
[1]; amiodarone intake
  Effect of amiodarone on Cmax, multivariate analysis: +79.3% [5.5; 204.7]
  Effect of amiodarone on Cmax, univariate analysis: +43.5% [7.9; 90.9]
  Effect of amiodarone on Cmin, univariate analysis: +14.4% [−18.5; 60.5]
[1]; amiodarone intake, listed as apixaban
  Effect of amiodarone on Cmax, univariate analysis: +43.5%
[1]; female gender
  Effect of female gender on Cmax, multivariate analysis: +28.7% [−4.5; 73.4]
  Effect of female gender on Cmax, univariate analysis: +44.0% [7.4; 93.1]
  Effect of female gender on Cmin, univariate analysis: +15.7% [−14.9; 57.1]
[1]; female gender, listed as apixaban
  Effect of female gender on Cmax, univariate analysis: +44.0%
[1]; [6]
  inter-individual variability of Cmax (coefficient of variation): 47%
  inter-individual variability of Cmin (coefficient of variation): 68%
[1]
  Effect of creatinine clearance on Cmax, multivariate analysis: +4.5% ^b [−3.0; 11.4]
  Effect of creatinine clearance on Cmax, univariate analysis: +3.3% ^b [−4.28; 10.31]
  Effect of creatinine clearance on Cmin, multivariate analysis: +4.5% ^b [−4.9; 13.1]
  Effect of creatinine clearance on Cmin, univariate analysis: +4.6% ^b [−4.2; 12.7]
[1]; per mutated allele
  Effect of ABCB1 3435C > T on Cmax, multivariate analysis: +10.1% ^d [−8.3; 25.3]
  Effect of ABCB1 3435C > T on Cmax, univariate analysis: +2.1% ^d [−18.7; 19.3]
  Effect of ABCB1 3435C > T on Cmin, univariate analysis: +14.8% ^d [−4.1; 30.3]
[1]; per mutated allele, listed as apixaban
  Effect of ABCB1 3435C > T on Cmin, univariate analysis: +14.8%
[1]; [7]
  inter-individual variability of Cmax (coefficient of variation): 46%
  inter-individual variability of Cmin (coefficient of variation): 61%
[1]; [8]
  patients above the 95th percentile of SmPC values at Tmin: 9.7%
  patients below the 5th percentile of SmPC values at Tmin: 9.7%
Thrombin generation; STG-DrugScreen and STG-ThromboScreen without TM
  association of ETP with DOAC concentrations: ETP was associated with apixaban concentrations
Thrombin generation; [9]
  Effect of amiodarone on peak height at Tmax, multivariate: −26.0% [−91.8; 564.1]
  Effect of amiodarone on peak height at Tmax, univariate: +3.7% [−58.7; 160.1]
  Effect of amiodarone on peak height at Tmin, multivariate: −57.47% [−83.2; 7.9]
  Effect of amiodarone on peak height at Tmin, univariate: −37.2% [−60.0; −1.5]
  Effect of heart failure on peak height at Tmax, multivariate: −9.2% [−62.9; 122.6]
  Effect of heart failure on peak height at Tmax, univariate: −26.7% [−66.7; 61.4]
  Effect of heart failure on peak height at Tmin, multivariate: +0.84% [−30.8; 46.9]
Thrombin generation; STG-ThromboScreen without thrombomodulin, listed as apixaban
  Effect of amiodarone on peak height at Tmin, univariate: −37.2%
Thrombin generation; [10]
  Effect of plasma concentrations on peak height at Tmax, multivariate: +86.8% ^a [−0.48; 250.5]
  Effect of plasma concentrations on peak height at Tmin, multivariate: +32.7% ^a [8.28; 62.59]
  Effect of plasma concentrations on peak height at Tmin, univariate: 37.1% ^a 13.1; 66.2]
Thrombin generation; [11]
  Effect of creatinine clearance on peak height at Tmax, multivariate: +2.4% ^b [−17.9; 27.8]
  Effect of creatinine clearance on peak height at Tmax, univariate: +0.42% ^b [4.70; 36.9]
  Effect of creatinine clearance on peak height at Tmin, univariate: 1.7% ^b [−10.7; 15.8]
[2]
  death rate: 18.9%
  thromboembolic event rate: 3.6%
[3]; ARISTOTLE patients (median age 70 years) receiving 2.5 mg b.i.d.
  median Cmax: 123 ng/mL
[3]; SmPC, ARISTOTLE data set, mean age 70 years
  inter-individual variability of concentrations: around 30%

## O=C(NC[C@H]1CN(c2ccc(N3CCOCC3=O)cc2)C(=O)O1)c1ccc(Cl)s1 [Rivaroxaban, rivaroxaban]
[1]; 15 mg o.d. vs. 20 mg o.d.
  Effect of dose regimen on Cmax, multivariate analysis: 29.4% ^a [−14.2; 95.2]
  Effect of dose regimen on Cmax, univariate analysis: +20.3% ^a [−16.7; +73.5]
  Effect of dose regimen on Cmin, multivariate analysis: −3.2% ^a [−35.1; 44.6]
  Effect of dose regimen on Cmin, univariate analysis: −3.8% ^a [−35.1; +42.6]
[1]; 15 mg o.d. vs. 20 mg o.d., listed as rivaroxaban
  Effect of dose regimen on Cmax, univariate analysis: +20.3%
[1]; [5]
  Effect of CYP3A4/5 modulator on Cmax, multivariate analysis: +10.6% [−23.1; 58.9]
  Effect of CYP3A4/5 modulator on Cmax, univariate analysis: +9.5% [−21.0; 51.6]
  Effect of CYP3A4/5 modulator on Cmin, multivariate analysis: +43.1% [5.3; 94.3]
  Effect of CYP3A4/5 modulator on Cmin, univariate analysis: +31.1% [−24.7; 72.2]
[1]; [12]
  Effect of P-gp inhibitor on Cmax, multivariate analysis: −6.31% [−35.8; 36.6]
  Effect of P-gp inhibitor on Cmax, univariate analysis: −9.95% [−35.3; 25.4]
  Effect of P-gp inhibitor on Cmin, multivariate analysis: −8.7% [−34.2; 26.8]
  Effect of P-gp inhibitor on Cmin, univariate analysis: −15.9% [−37.6; 13.5]
[1]; amiodarone intake
  Effect of amiodarone on Cmax, multivariate analysis: −26.1% ^b [−75.8; 125.5]
  Effect of amiodarone on Cmax, univariate analysis: +4.73% [−31.5; 60.2]
  Effect of amiodarone on Cmin, multivariate analysis: 99.8% ^c [10.3; 262.0]
  Effect of amiodarone on Cmin, univariate analysis: +47.8% [−2.8; 109.4]
[1]; amiodarone intake, listed as rivaroxaban
  Effect of amiodarone on Cmin, univariate analysis: +47.8%
[1]; female gender
  Effect of female gender on Cmax, multivariate analysis: +11.8% [−20.8; 57.9]
  Effect of female gender on Cmax, univariate analysis: +12.2% [−17.7; 53.0]
  Effect of female gender on Cmin, multivariate analysis: −10.1% [−35.2; 22.3]
  Effect of female gender on Cmin, univariate analysis: −14.2% [−36.0; 15.1]
[1]; [6]
  inter-individual variability of Cmax (coefficient of variation): 47%
  inter-individual variability of Cmin (coefficient of variation): 37%
[1]
  Effect of creatinine clearance on Cmax, multivariate analysis: +3.4% ^b [−7.6; 15.6]
  Effect of creatinine clearance on Cmax, univariate analysis: +1.89% ^b [−8.2; 13.1]
  Effect of creatinine clearance on Cmin, multivariate analysis: +5.0% ^b [−4.9; 16.0]
  Effect of creatinine clearance on Cmin, univariate analysis: +8.1% ^b [−3.9; 15.8]
[1]; listed as rivaroxaban
  Effect of creatinine clearance on Cmin, univariate analysis: +8.1%
[1]; per mutated allele
  Effect of ABCB1 3435C > T on Cmax, multivariate analysis: +18.3% ^d [−10.9; 39.8]
  Effect of ABCB1 3435C > T on Cmax, univariate analysis: +18.3% ^d [−5.3; 36.6]
  Effect of ABCB1 3435C > T on Cmin, multivariate analysis: +10.4% ^d [−14.9; 30.1]
  Effect of ABCB1 3435C > T on Cmin, univariate analysis: +16.9% ^d [−6.6; 31.0]
[1]; per mutated allele, listed as rivaroxaban
  Effect of ABCB1 3435C > T on Cmin, univariate analysis: +16.9%
[1]; [7]
  inter-individual variability of Cmax (coefficient of variation): 49%
  inter-individual variability of Cmin (coefficient of variation): 75%
[1]; rivaroxaban 15 mg o.d., T1-T4, NVAF in-patients ≥80 years
  median Cmax: 251 ng/mL
[1]; [8]
  patients above the 95th percentile of SmPC values at Tmin: 3.1%
  patients below the 5th percentile of SmPC values at Tmin: 21.5%
Thrombin generation; [9]
  Effect of amiodarone on peak height at Tmin, multivariate: −44.6%** [−75.1; 23.2]
  Effect of amiodarone on peak height at Tmin, univariate: −52.2%
  Effect of heart failure on peak height at Tmax, multivariate: −22.3% [−45.0; 9.8]
  Effect of heart failure on peak height at Tmax, univariate: −36.6%
  Effect of heart failure on peak height at Tmin, multivariate: −12.7% [−37.7; 22.4]
  Effect of heart failure on peak height at Tmin, univariate: −31.4% [−52.2; −1.7]
Thrombin generation; [10]
  Effect of plasma concentrations on peak height at Tmax, multivariate: –5.0% ^a [−27.9; 25.2]
  Effect of plasma concentrations on peak height at Tmax, univariate: +23.9% ^a [−11.4; 73.2]
  Effect of plasma concentrations on peak height at Tmin, multivariate: +21.0% ^a [−4.0; 52.4]
  Effect of plasma concentrations on peak height at Tmin, univariate: +38.7% ^a [12.4;71.1]
Thrombin generation; [11]
  Effect of creatinine clearance on peak height at Tmax, multivariate: −16.4% ^b [−26.3; −5.0]
  Effect of creatinine clearance on peak height at Tmin, multivariate: −6.76% ^b [−15.5; 2.8]
  Effect of creatinine clearance on peak height at Tmin, univariate: −6.1% ^b [−16.2; 5.2 ]
[2]
  death rate: 17.3%
  thromboembolic event rate: 1.0%
[3]; Mueck et al's data
  inter-individual variability of Cmax and Cmin: around 30%
